Assay outcomes: PubChem, several laboratories
In the library only some 1.4% were active in any assay of this set; here they are far more common.
Tb MetRS inh: Trypanosoma brucei MetRS inhibition | inhibition, % at 11.9 µM | hit rate 0.4% among 360,000 | purified T. brucei MetRS, ATP depletion, Kinase-Glo luminescence | AID 624268;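 active = inhibition above a per-plate cutoff of the control wells' mean inhibition plus 3 SD, cut at about 5.5% in these data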
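Test system: purified T. brucei MetRS enzyme. Also added: ATP, methionine and E. coli bulk tRNA substrates. Compound: 11.9 µM single point. Schedule: 15 min enzyme-compound preincubation, 2 h reaction, 10 min detection, 25 °C. Signal: luciferase luminescence of residual ATP, Kinase-Glo. Evaluation: percent inhibition versus plate control medians. Controls: DMSO wells, low control.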
IDE inh: cellular human IDE inhibition; AID 434962; inhibition, % at 5.59 µM; P14735; HEK cells, FAbetaB cleavage, fluorescence polarization; hit rate 0.41% among 320,000;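 active = percent inhibition above the average of all tested compounds plus 3 SD, set per screening campaign, cut at about 16% in these data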;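 also: IDE supplied by intact live HEK cells; FP after avidin binding of uncleaved biotin substrate so inhibition keeps polarization high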
Target sequence (P14735 whole entry, looked up): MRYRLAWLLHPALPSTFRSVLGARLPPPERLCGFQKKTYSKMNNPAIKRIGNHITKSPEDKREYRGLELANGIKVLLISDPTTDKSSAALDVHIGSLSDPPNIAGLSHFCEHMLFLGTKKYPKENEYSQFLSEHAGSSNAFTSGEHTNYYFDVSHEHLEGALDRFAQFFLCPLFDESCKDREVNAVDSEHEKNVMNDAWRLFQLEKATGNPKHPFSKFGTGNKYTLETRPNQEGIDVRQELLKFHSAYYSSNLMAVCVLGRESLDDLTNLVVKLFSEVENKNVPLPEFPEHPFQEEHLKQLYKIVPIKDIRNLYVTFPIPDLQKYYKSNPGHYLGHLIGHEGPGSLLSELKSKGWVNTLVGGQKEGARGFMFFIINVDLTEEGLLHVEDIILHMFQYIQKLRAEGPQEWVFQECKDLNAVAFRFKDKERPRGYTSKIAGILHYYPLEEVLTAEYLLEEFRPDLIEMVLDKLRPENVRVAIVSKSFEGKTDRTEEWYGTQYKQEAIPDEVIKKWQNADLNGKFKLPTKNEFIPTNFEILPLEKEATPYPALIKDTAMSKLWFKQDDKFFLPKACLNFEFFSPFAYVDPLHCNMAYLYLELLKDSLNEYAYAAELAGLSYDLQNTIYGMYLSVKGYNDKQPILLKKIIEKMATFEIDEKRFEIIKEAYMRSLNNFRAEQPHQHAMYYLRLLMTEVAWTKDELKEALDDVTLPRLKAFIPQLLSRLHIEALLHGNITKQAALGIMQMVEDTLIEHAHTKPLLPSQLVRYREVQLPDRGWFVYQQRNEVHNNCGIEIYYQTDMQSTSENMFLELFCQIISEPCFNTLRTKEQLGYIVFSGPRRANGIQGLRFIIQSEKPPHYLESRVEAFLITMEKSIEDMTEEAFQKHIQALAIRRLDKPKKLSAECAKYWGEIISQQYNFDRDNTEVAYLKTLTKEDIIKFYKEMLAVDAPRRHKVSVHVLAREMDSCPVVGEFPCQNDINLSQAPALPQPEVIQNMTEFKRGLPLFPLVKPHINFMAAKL
IDE cell activ: IDE (human) activation, cell-based; hit rate 0.073% among 340,000; activation, % at 5.96 µM; AID 493087; HEK cells, FAbeta-B cleavage, fluorescence polarization; 0% vehicle, 100% cell-free pure enzyme wells; P14735;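 active = activation above the mean of all tested compounds plus 3 SD, set per screening campaign, cut at about 17% in these data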
Yeast superoxide: caloric restriction mimetics inhibiting age-related superoxide in yeast | S. cerevisiae aged cells, superoxide DHE fluorescence; hits give low values | superoxide response (% of plate mean), % at 10 µM | hit rate 0.18% among 330,000;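 active = superoxide response under a set limit, about three screen SD below normal, cut at about 65% in these data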;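 also: yeast aged for seven days with compound at 30 °C before DHE staining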
Efflux pump mplx: blocks antifungal efflux pumps in multiplex yeast assay. inhibition, % at 10 µM. hit rate 0.44% among 330,000. S. cerevisiae Candida pump triplex, Nile Red efflux;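 active = plate passing quality check with inhibition over a set limit, or well fluorescence over plate mean plus 4 SD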;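 also: Nile Red retained in pooled yeast measured as flow cytometry median fluorescence; higher means more Nile Red kept so more efflux inhibition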
HDAC3 inh: inhibitors of human histone deacetylase 3 | O15379 | recombinant HDAC3, fluorogenic peptide/trypsin coupled, fluorescence | inhibition, % at 8.3 µM | hit rate 0.15% among 320,000; in the data active = inhibition above about 26%, passing the limit was not always enough; inconclusive = no clear call, values can overlap the other calls
IDE cell inh cf: confirmation of human insulin-degrading enzyme inhibitors in cells; shares compounds with IDE inh; HEK cells, FAbetaB cleavage, fluorescence polarization; inhibition, % at 5.59 µM; hit rate 51% among 1,200;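 active = mean inhibition across triplicate wells above the cutoff set by the earlier primary insulin-degrading enzyme screen, cut at about 16% in these data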
HEK293 tox: HEK cell cytotoxicity, counter-screen for IDE inhibitors; shares compounds with IDE inh; HEK293 cytotoxicity, ATP luminescence; inhibition, % at 5.59 µM; hit rate 28% among 1,200; AID 449730; in the data active = inhibition above about 22%
Each line names hits and unclear results; the compound was inactive in the other large screens (follow-up assays come after a bar, where shown).

O=C(NC1CCCCC1)C(c1ccnc2ccccc12)n1c(=O)c(-c2ccccc2)nc2ccccc21 (stereo unspecified)	none (no result: IDE inh, IDE cell activ, Yeast superoxide, Efflux pump mplx, HDAC3 inh)
COc1cc(/C=C(/C#N)C(=O)NC(C)c2ccccc2)cc(OC)c1O (stereo unspecified)	IDE inh 74.8 | IDE cell inh cf 78.8 | HEK293 tox inactive
COc1cc(C#N)c(NS(=O)(=O)c2ccc3[nH]c(=O)sc3c2)cc1OC	none
O=C(COC(=O)CSc1ccc([N+](=O)[O-])cc1)NCCC1=CCCCC1	none
Nc1nc(Nc2ccc(Cl)cc2)nc2ccccc12	none
C#CCOCCOCCOCCNc1nc(N2CCN(C(=O)[C@H](CCC(=O)O)n3cc(C(N)CC(C)C)nn3)CC2)nc(N2CCN(C(=O)[C@H](CCC(=O)O)n3cc(C(N)CC(C)C)nn3)CC2)n1 (stereo partly specified)	none
COC(=O)c1ccc(NC(=O)CN2CCN(c3ccccc3)CC2)cc1	none
O=C(Nc1ccc2ccccc2c1)c1ccc2[nH]c(=O)c(=O)[nH]c2c1	IDE inh 20 | IDE cell inh cf inactive | HEK293 tox inactive
CCCN1CCN(CC(=O)Nc2nnc(CC)s2)CC1	none
CC1CCCN(C(=O)CN2CCC(c3nc4ccc(Cl)cc4[nH]3)CC2)C1 (stereo unspecified)	none
CCCCCCn1c(=O)[nH]c2nc3cc(N)ccc3nc2c1=O	IDE inh 69 (no result: Tb MetRS inh, IDE cell activ) | IDE cell inh cf 93 | HEK293 tox inactive
CC(=O)Nc1sc2c(c1-c1nc3ccccc3s1)CN(C(C)C)CC2	IDE inh 30 | IDE cell inh cf inactive | HEK293 tox 95
CC(C)N1CCc2c(sc(NC(=S)NC(=O)c3ccccc3)c2C#N)C1	IDE inh 19 | IDE cell inh cf inactive | HEK293 tox inactive
COc1ccc(C(=O)CSc2n[nH]c(=O)n2Cc2ccco2)cc1	IDE inh 17.7 | IDE cell inh cf inactive | HEK293 tox inactive
COc1ccccc1N1C(=O)c2cccc3c(N(C)CCO)ccc(c23)C1=O	IDE inh 45 | IDE cell inh cf 47 | HEK293 tox inactive
CC(=Nc1ccc(O)cc1)c1sc2ccccc2c1O	IDE inh 27 | IDE cell inh cf 35 | HEK293 tox inactive
COc1ccc(C(=O)NC2CC(C)(C)NC(C)(C)C2)cc1S(=O)(=O)N1CCOCC1	none (no result: IDE inh, IDE cell activ, Yeast superoxide, Efflux pump mplx, HDAC3 inh)
COc1cccc2c1C(=O)C=C(C)C2=O	IDE inh 34 | IDE cell inh cf 72 | HEK293 tox 34
CCC(=O)Nc1ccc(NC(=O)c2oc3ccccc3c2C)cc1	IDE inh 17 | IDE cell inh cf inactive | HEK293 tox inactive
CCCCCCCCN1C(=O)[C@H](CC(=O)NCCC(C)C)C[C@@]2(C(=O)OCC)CCCC=C12	none (no result: IDE inh, IDE cell activ, Yeast superoxide, Efflux pump mplx, HDAC3 inh)
Cc1ccc(N2C(=O)c3cccc4c(N)ccc(c34)C2=O)c2cccnc12	IDE inh 83.9 | IDE cell inh cf 65.1 | HEK293 tox 68.2
COC(=O)C[C@@H]1OC[C@H](C(C)C)N1S(=O)(=O)c1ccc(C)cc1	none (no result: IDE inh, IDE cell activ, Yeast superoxide, Efflux pump mplx, HDAC3 inh)
CC(=Nc1cccc(C)c1)c1sc2ccccc2c1O	IDE inh 16 | IDE cell inh cf 29 | HEK293 tox inactive
CC(C)CCNc1ncnc2c1cnn2Cc1ccccc1Cl	IDE inh 21 | IDE cell inh cf inactive | HEK293 tox inactive
O=C(NCc1cccc(F)c1)c1cccc2c1C(=O)c1ccc(N3CCC(Cc4ccccc4)CC3)cc1S2(=O)=O	none
Cn1c(=O)n(C)c2cc(/C=C(/C#N)C(=O)NCc3ccco3)ccc21	none
N#C/C(C(=O)Nc1ccc(Cl)cc1)=C(/S)Nc1ccccc1	IDE inh 45.5 | IDE cell inh cf inactive | HEK293 tox 24.1
N#C/C(=C(/O)CSc1ccccn1)c1nc2ccccc2s1	IDE inh 30.4 | IDE cell inh cf inactive | HEK293 tox inactive
CCOC(=O)c1c2ccccc2[n+]([O-])n1CCO	none
CN(C)c1ccc(C(=O)/C=C/c2ccc(Br)cc2)cc1	none
CCCN1CCc2c(sc(NC(=S)NC(=O)c3ccccc3)c2C#N)C1	IDE inh 39 | IDE cell inh cf inactive | HEK293 tox inactive
O=C(C(=O)N1CCN(C(=O)c2ccco2)CC1)c1ccccc1	none (no result: IDE inh, IDE cell activ, Yeast superoxide, Efflux pump mplx, HDAC3 inh)
CCc1ccc(C(C)NC(=O)Cn2cnc3c(=O)n(C)c(=O)n(C)c32)cc1 (stereo unspecified)	none
c1ccc(C(c2ccccn2)c2ccccn2)cc1	IDE inh 17 | IDE cell inh cf inactive | HEK293 tox inactive
CC(=Nc1ccccc1O)c1sc2ccccc2c1O	IDE inh 84 | IDE cell inh cf 96 | HEK293 tox inactive
Cc1cccc(C(=O)Nc2cccc(-c3ccc4nncn4n3)c2)c1	IDE inh 20.1 | IDE cell inh cf inactive | HEK293 tox inactive
COc1cc2c(cc1OC)C(c1cc3cccc(C)c3[nH]c1=O)N(C(=O)c1ccco1)CC2 (stereo unspecified)	HDAC3 inh inconclusive
CN1/C(=C\C=C2/C(=O)Oc3ccccc3C2=O)C(C)(C)c2ccccc21	IDE inh 184 (no result: Tb MetRS inh, IDE cell activ) | IDE cell inh cf 61 | HEK293 tox 23
Cn1cc(C2=C(c3ccc(Cl)cc3Cl)C(=O)NC2=O)c2ccccc21	IDE inh 32.9 | IDE cell inh cf 60.0 | HEK293 tox inactive
Nc1c2c(nc3ccn(-c4ccccc4)c(=O)c13)CCCCC2	IDE inh 18.0 | IDE cell inh cf 18.8 | HEK293 tox inactive
COc1ccc(C2=Nc3ccccc3N(C(=O)c3cnccn3)C2C(=O)NC2CCCC2)cc1 (stereo unspecified)	none (no result: IDE inh, IDE cell activ, Yeast superoxide, Efflux pump mplx, HDAC3 inh)
CCOC(=O)C1=C(CSc2nc(CC)c(C)cc2C#N)OC(N)=C(C#N)C1c1ccc(OC)cc1 (stereo unspecified)	IDE inh 21.6 | IDE cell inh cf inactive | HEK293 tox inactive
O=C(CCC(=O)c1ccc(-c2ccccc2)cc1)Nc1cccnc1	IDE inh 17 | IDE cell inh cf inactive | HEK293 tox inactive
COc1ccc(CNc2ncnc3c2[nH]c2cc(OC)c(OC)cc23)cc1	none
CC1CCN(c2ccc3c(c2)S(=O)(=O)c2cccc(C(=O)NCc4cccc(F)c4)c2C3=O)CC1	IDE inh 24 | IDE cell inh cf 32 | HEK293 tox 23
Cc1cccc(Nc2cnn(C34CC5CC(CC(CC(=O)O)(C5)C3)C4)c(=O)c2Cl)c1	IDE inh 21 | IDE cell inh cf inactive | HEK293 tox inactive
CC(=O)N1CCc2c(sc(NC(=O)C3CC3)c2-c2nc3ccccc3s2)C1	none
CCCCCCN1C=CC=C/C1=C/C=C(C#N)C#N	IDE inh 28.7 | IDE cell inh cf 35.7 | HEK293 tox inactive
O=C(Nc1ccc(N2CCN(c3ccc(C(F)(F)F)cn3)CC2)nc1)c1cccs1	IDE inh 17 | IDE cell inh cf inactive | HEK293 tox 31
CC(C)[C@H](NC(=O)c1ccc(C(C)(C)C)cc1)C(=O)N1CCN(Cc2ccc3c(c2)OCO3)CC1	IDE inh 19 | IDE cell inh cf inactive | HEK293 tox 53
